Source: ChEMBL document CHEMBL5046237, “Identification of MRTX1133, a Noncovalent, Potent, and Selective KRASG12D Inhibitor” (J Med Chem, 2022)
pIC50, pKd: −log10 of the molar value.

Experiments:
[1] = target: GTPase KRas (Homo sapiens, UniProt P01116, G12D); experiment: Inhibition of KRAS G12D mutant in human AGS cells assessed as reduction in ERK phosphorylation measured after 3 hrs by In-Cell Western assay; assay type: cell-based
[2] = target: GTPase KRas (Homo sapiens, UniProt P01116); experiment: Binding affinity to human AviTEV6His-tagged KRAS isoform 4B wild type (1 to 169 residues) expressed in Escherichia coli BL21 (DE3) assessed as dissociation constant by SPR analysis
Method in brief: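 SPR measurement; where the KD fell beyond what the instrument can accurately determine, it was reported as an approximate value.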

[3] = Binding affinity to human AviTEV6His-tagged KRAS isoform 4B G12D mutant (1 to 169 residues) expressed in Escherichia coli BL21 (DE3) assessed as dissociation constant by SPR analysis
[4] = Inhibition of human C-terminal Avi biotinylated tagged KRAS isoform 4B G12D mutant (1 to 169 residues) expressed in Escherichia coli measured after 1 hr by HTRF assay
[5] = AUC (0 to 24 hrs) in CD-1 athymic nude-Foxn1nu mouse xenografted with human Panc 04.03 cells at 30 mg/kg, ip BID; assay type: ADME, organism-based; design: time < 24 hr, route intraperitoneal, dose 30 mg/kg; conditions: in vivo
[6] = tested on: MKN-1; experiment: Cytotoxicity against human MKN-1 cells harboring wild type KRAS assessed as reduction in cell viability measured after 3 days by 2D viability assay; conditions: MKN-1, 72 h
[7] = In vivo inhibition of KRAS G12D mutant in CD-1 athymic nude-Foxn1nu mouse xenografted with human Panc 04.03 cells assessed as reduction in ERK phosphorylation in tumor lysates at 30 mg/kg, ip measured after 1 hr; assay type: functional; conditions: CD-1, Panc 04.03, Neoplasm
Method in brief: (§1)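 The Panc 04.03 xenograft model received 30 mg/kg IP BID. Tumor pERK signal was measured 1 h and 12 h after the second dose. Mean pERK inhibition versus the vehicle cohort was assessed by two-tailed Student's t test with equal variance.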

[8] = In vivo inhibition of KRAS G12D mutant in CD-1 athymic nude-Foxn1nu mouse xenografted with human Panc 04.03 cells assessed as reduction in ERK phosphorylation in tumor lysates at 30 mg/kg, ip measured after 12 hrs; assay type: functional; conditions: CD-1, Panc 04.03, Neoplasm; method in brief: as §1
[9] = Antitumor activity against human Panc 04.03 cells harboring KRAS G12D mutant xenografted in CD-1 nude-Foxn1 mouse assessed as inhibition of tumor growth at 3 mg/kg, ip administered twice a day; assay type: functional; conditions: Panc 04.03, ip
Method in brief: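 Mice bearing Panc 04.03 (KRAS G12D) xenografts were dosed IP twice daily (BID) at 3, 10 or 30 mg/kg. Tumor volume was tracked against a vehicle cohort, and mean tumor volume differences were tested by two-tailed Student's t test assuming equal variance.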

[10] = tested on: AGS; experiment: cells; conditions: Homo sapiens, 72 h
[11] = Antitumor activity against human Panc 04.03 cells harboring KRAS G12D mutant xenografted in CD-1 nude-Foxn1 mouse assessed as tumor regression at 10 mg/kg, ip administered twice a day; conditions: Panc 04.03, ip
[12] = Time during which free drug concentration exceeds IC50 for KRAS G12D mutant-mediated ERK phosphorylation in human Panc 04.03 cells xenografted CD-1 athymic nude-Foxn1nu mouse plasma at 30 mg/kg, ip; conditions: in vivo

SMILES	pIC50 [1]	pKd [3]	pIC50 [4]	also measured
Oc1cc(-c2ncc3c(N4CC5CCC(C4)N5)ncnc3c2F)c2ccccc2c1	< 5.00	–	–	–
CN1CCC[C@H]1COc1nc(N2CCOCC2)c2cnc(-c3cc(O)cc4ccccc34)c(F)c2n1	–	5.82	4.92	pKd [2]: 6.25
CN(C)CCOc1nc(N2C[C@H]3CC[C@@H](C2)N3)c2cnc(-c3cc(O)cc4ccccc34)c(F)c2n1	< 5.00	–	7.15	–
CN1CCC[C@H]1COc1nc(N2CC3CC2CN3)c2cnc(-c3cc(O)cc4ccccc34)c(F)c2n1 (mixture of isomers)	–	7.02	6.19	–
Oc1cc(-c2ncc3c(N4CC5CCC(C4)N5)nc(OCC45CCCCN4CCC5)nc3c2F)c2ccccc2c1 (racemic)	6.19	–	7.92	–
COc1cccc2cccc(-c3ncc4c(N5C[C@H]6CC[C@@H](C5)N6)nc(OCC56CCCN5CCC6)nc4c3F)c12	5.92	–	7.07	–
CC1CNCCN1c1nc(OC[C@@H]2CCCN2C)nc2c(F)c(-c3cc(O)cc4ccccc34)ncc12 (mixture of isomers)	–	6.55	5.82	–
CN1CCC[C@H]1COc1nc(N2C[C@H]3CC[C@@H](C2)N3)c2cnc(-c3cc(O)cc4ccccc34)c(F)c2n1	–	9.10	8.30	–
Fc1ccc2cccc(-c3ncc4c(N5C[C@H]6CC[C@@H](C5)N6)nc(OCC56CCCN5CCC6)nc4c3F)c2c1F	7.01	–	8.15	–
Cn1ccnc1CCOc1nc(N2C[C@H]3CC[C@@H](C2)N3)c2cnc(-c3cc(O)cc4ccccc34)c(F)c2n1	5.46	–	7.52	–
Oc1cc(-c2ncc3c(N4C[C@H]5CC[C@@H](C4)N5)nc(OCC45CCCN4CCC5)nc3c2F)c2c(Cl)cccc2c1	7.20	–	> 8.70	–
Cc1cccc2cccc(-c3ncc4c(N5C[C@H]6CC[C@@H](C5)N6)nc(OCC56CCCN5CCC6)nc4c3F)c12	5.60	–	7.35	–
CCc1cccc2cccc(-c3ncc4c(N5C[C@H]6CC[C@@H](C5)N6)nc(OCC56CCCN5CCC6)nc4c3F)c12	6.70	–	8.22	–
CN1CCC[C@H]1COc1nc(N2CC3CCC2CN3)c2cnc(-c3cc(O)cc4ccccc34)c(F)c2n1 (stereo partly specified)	–	8.05	7.17	–
CN1CCN(c2nc(OC[C@@H]3CCCN3C)nc3c(F)c(-c4cc(O)cc5ccccc45)ncc23)CC1	–	5.06	4.27	pKd [2]: 5.21
CN(C)C1CN(c2nc(N3CC4CCC(C3)N4)c3cnc(-c4cc(O)cc5ccccc45)c(F)c3n2)C1	5.89	–	7.16	–
OCc1cccc2cccc(-c3ncc4c(N5C[C@H]6CC[C@@H](C5)N6)nc(OCC56CCCN5CCC6)nc4c3F)c12	< 5.00	–	7.10	–
Fc1c(-c2cccc3ccccc23)ncc2c(N3C[C@H]4CC[C@@H](C3)N4)nc(OCC34CCCN3CCC4)nc12	< 5.00	–	6.44	–

SMILES	pIC50 [1]	pKd [3]	pIC50 [4]	also measured
C#Cc1c(F)ccc2cccc(-c3ncc4c(N5C[C@H]6CC[C@@H](C5)N6)nc(OCC56CCCN5CCC6)nc4c3F)c12	7.62	–	> 8.70	AUC at 24 h [5]: 9500 ng·h/mL
Oc1cc(-c2ncc3c(N4C[C@H]5CC[C@@H](C4)N5)nc(OC[C@@]45CCCN4C[C@H](F)C5)nc3c2F)c2ccccc2c1	–	–	> 8.70	–
Oc1cc(-c2ncc3c(N4C[C@H]5CC[C@@H](C4)N5)nc(OC[C@]45CCCN4C[C@@H](F)C5)nc3c2F)c2ccccc2c1	–	–	> 8.70	–
CN1CCC[C@H]1COc1nc(N2CCCNCC2)c2cnc(-c3cc(O)cc4ccccc34)c(F)c2n1	–	6.38	5.59	–
C#Cc1cccc2cccc(-c3ncc4c(N5C[C@H]6CC[C@@H](C5)N6)nc(OCC56CCCN5CCC6)nc4c3F)c12	7.15	–	8.52	–
Fc1c(-c2cccc3cccc(F)c23)ncc2c(N3C[C@H]4CC[C@@H](C3)N4)nc(OCC34CCCN3CCC4)nc12	6.42	–	7.92	–
Oc1cc(-c2ncc3c(N4C[C@H]5CC[C@@H](C4)N5)nc(OCC45CCCN4CCC5)nc3c2F)c2ccccc2c1	6.57	–	> 8.70	–
CN1CCC[C@H]1COc1nc(N2CCNCC2)c2cnc(-c3cc(O)cc4ccccc34)c(F)c2n1	–	6.72	6.01	–
Oc1cc(-c2ncc3c(N4C[C@H]5CC[C@@H](C4)N5)nc(OCCN4C[C@@H]5C[C@H]4CO5)nc3c2F)c2ccccc2c1	5.52	–	7.21	–
Fc1c(-c2cccc3cccc(Cl)c23)ncc2c(N3C[C@H]4CC[C@@H](C3)N4)nc(OCC34CCCN3CCC4)nc12	6.72	–	7.82	–
O=C1CCC2(COc3nc(N4CC5CCC(C4)N5)c4cnc(-c5cc(O)cc6ccccc56)c(F)c4n3)CCCN12 (racemic)	< 5.00	–	6.12	–
C#Cc1c(F)ccc2cc(O)cc(-c3ncc4c(N5C[C@H]6CC[C@@H](C5)N6)nc(OC[C@@]56CCCN5C[C@H](F)C6)nc4c3F)c12	–	12.70	–	pIC50 [6]: < 5.52; inhibition in vivo at 30 mg/kg [7]: 62%; inhibition in vivo at 30 mg/kg [8]: 74%; inhibition in vivo at 3 mg/kg [9]: 94%; pIC50 [10]: 8.22; tumor regression % at 10 mg/kg [11]: 62%; T>IC50 [12]: 8 h
CN1CCC[C@H]1COc1nc(N2CCNCC2)c2cnc(-c3cccc4cccc(Cl)c34)c(F)c2n1	–	5.46	–	pKd [2]: 4.44
CC1CN(c2nc(OC[C@@H]3CCCN3C)nc3c(F)c(-c4cc(O)cc5ccccc45)ncc23)CCN1 (mixture of isomers)	–	6.42	5.68	–
CN1CCC[C@H]1COc1nc(N2CC3CC(C2)N3)c2cnc(-c3cc(O)cc4ccccc34)c(F)c2n1 (mixture of isomers)	–	7.14	6.51	–
Fc1ccc2cccc(-c3ncc4c(N5C[C@H]6CC[C@@H](C5)N6)nc(OCC56CCCN5CCC6)nc4c3F)c2c1	6.43	–	7.57	–
C#Cc1cccc2cc(O)cc(-c3ncc4c(N5C[C@H]6CC[C@@H](C5)N6)nc(OCC56CCCN5CCC6)nc4c3F)c12	7.85	–	> 8.70	–
